Consider eight compounds from ChEMBL document CHEMBL1139377, “Induced association of mu opioid (MOP) and type 2 cholecystokinin (CCK2) receptors by novel bivalent ligands” (J Med Chem, 2009).

The target of test [1] is T1, Gastrin/cholecystokinin type B receptor (Homo sapiens) (UniProt P32239).
T1 sequence (whole entry): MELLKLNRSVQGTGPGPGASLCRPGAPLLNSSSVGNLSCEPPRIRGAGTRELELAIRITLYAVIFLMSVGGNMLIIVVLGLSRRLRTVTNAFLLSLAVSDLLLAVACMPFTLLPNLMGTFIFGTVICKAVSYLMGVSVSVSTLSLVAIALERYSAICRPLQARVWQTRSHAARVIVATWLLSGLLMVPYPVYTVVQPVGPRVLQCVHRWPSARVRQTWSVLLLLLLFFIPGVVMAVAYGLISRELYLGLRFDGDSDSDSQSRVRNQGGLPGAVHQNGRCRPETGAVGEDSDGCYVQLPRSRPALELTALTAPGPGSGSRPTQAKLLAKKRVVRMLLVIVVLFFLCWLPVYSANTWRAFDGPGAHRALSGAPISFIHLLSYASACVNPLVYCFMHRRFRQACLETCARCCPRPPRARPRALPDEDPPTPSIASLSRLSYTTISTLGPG
The test is described as follows: Binding affinity to CCK2 receptor expressed in CHO cells assessed per mg of protein. It counts as cell-based. In outline:
(§1)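 Membranes came from CHO-K1 cells stably expressing CCK2 receptor alone or with MOP receptor. They were incubated with 125I-D-Tyr-Gly-[(Nle28,31)CCK-26-33] (1-5 pM) plus increasing unlabeled ligand for 90 min at room temperature in KRH, pH 7.4, with 0.2% BSA and soybean trypsin inhibitor. Nonspecific binding was set with 1 μM CCK. Bound ligand was filtered and gamma counted; Ki and Bmax (pmol/mg protein) were taken from LIGAND analysis. Mean±S.E.M., 3-5 experiments.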

For test [2], the target named is T2, Mu-type opioid receptor (Homo sapiens, UniProt P35372). The test is described as follows: Binding affinity to mu opioid receptor expressed in CHO cells assessed per mg of protein. In kind it is cell-based. In outline:
(§2)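 Membranes came from CHO cells stably expressing MOP receptor alone or with CCK2 receptor. They were incubated with [3H]DAMGO (0.4 nM) plus increasing unlabeled ligand for 2 h at room temperature in KRH, pH 7.4, with 0.2% BSA and soybean trypsin inhibitor. Nonspecific binding was set with 1 μM DAMGO. Samples were filtered on PEI-soaked GF/C and scintillation counted; Ki and Bmax (pmol/mg protein) came from LIGAND analysis. Mean±S.E.M., 3-5 experiments.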

The target in test [3] is T3, Gastrin/cholecystokinin type B receptor (Homo sapiens, UniProt P32239).
T3 sequence (P32239 whole entry): T1 sequence (whole entry)
The test is described as follows: Displacement of [125I]CCK-26-33 from CCK2 receptor expressed in CHO cells. In kind it is cell-based. In outline: (§3)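 CHO-K1 cell lines stably expressing CCK2 receptor alone or with MOP receptor; receptor-enriched membranes from density gradient centrifugation. (1-5 pM) and increasing concentrations of unlabeled ligand, 90 min, room temperature, KRH pH 7.4 with 0.2% BSA and soybean trypsin inhibitor. Filtration, gamma counting; nonsaturable binding with 1 μM CCK. Ki from LIGAND analysis; 3-5 independent experiments.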
On the technique in general: Loss of bound radioactivity is the signal in a displacement assay; it reports binding, not function.

The target in test [4] is T3, Gastrin/cholecystokinin type B receptor. The test is described as follows: Displacement of [125I]CCK-26-33 from CCK2R-MOPR coexpressed in CHO cells. It counts as cell-based. In short, it runs like this:
as §3

The subject of test [5] is Mus musculus. The test is described as follows: Antinociceptive activity in icv dosed ICR mouse after 24 hrs by tail flick assay. In kind it is functional. In short, it runs like this: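 24 h tolerance in male ICR mice: the day-1 ED80 i.c.v. dose (5 μL, under 1% DMSO) was given again 24 h later to the same mouse, after confirming antinociception had returned to baseline. Radiant-heat tail flick was read at peak time (10-20 min) and expressed as %MPE.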
For orientation: In hot-plate and tail-flick tests a longer latency is read as antinociception.

For test [6], the target named is T2, Mu-type opioid receptor. The test is described as follows: Displacement of [3H]DAMGO from mu opioid receptor expressed in CHO cells. In kind it is cell-based. In outline:
as §2

Test [7] has as its system Mus musculus. The test is described as follows: Antinociceptive activity in icv dosed ICR mouse by tail flick assay. In kind it is functional. In short, it runs like this: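 Male ICR mice (17-25 g) received i.c.v. injections (5 μL, under 1% DMSO) while conscious. Radiant-heat tail flick was measured at peak time from a 10-60 min time course, expressed as %MPE. At least three groups of 8-10 mice per dose-response, each mouse used once. ED50 (pmol/mouse) with 95% CI came from nonlinear regression.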

The target of test [8] is T1, Gastrin/cholecystokinin type B receptor (Homo sapiens). The test is described as follows: Binding affinity to CCK2R-MOPR coexpressed in CHO cells assessed per mg of protein by [125I] CCK-26-33 displacement assay. It counts as cell-based. In short, it runs like this:
as §1

In test [9] the target is T3, Gastrin/cholecystokinin type B receptor. The test is described as follows: Activity at CCK2R-MOPR coexpressed in CHO cells co-transfected with delta-6-Galphaqi4-myr assessed as intracellular calcium release by FLIPR. In kind it is functional, cell-based. In short, it runs like this: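 CHO cells stably expressing CCK2R were grown to 90% confluence, then transiently co-transfected by lipofectamine with MOPR and chimeric Gqi4-myr constructs. After 24 h they were seeded into 96-well plates and used the next day. Ca2+ mobilization was read with a FLIPR calcium kit on a FlexStation3, giving EC50 (nM); number of runs in parentheses.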

T2 sequence (P35372 whole entry): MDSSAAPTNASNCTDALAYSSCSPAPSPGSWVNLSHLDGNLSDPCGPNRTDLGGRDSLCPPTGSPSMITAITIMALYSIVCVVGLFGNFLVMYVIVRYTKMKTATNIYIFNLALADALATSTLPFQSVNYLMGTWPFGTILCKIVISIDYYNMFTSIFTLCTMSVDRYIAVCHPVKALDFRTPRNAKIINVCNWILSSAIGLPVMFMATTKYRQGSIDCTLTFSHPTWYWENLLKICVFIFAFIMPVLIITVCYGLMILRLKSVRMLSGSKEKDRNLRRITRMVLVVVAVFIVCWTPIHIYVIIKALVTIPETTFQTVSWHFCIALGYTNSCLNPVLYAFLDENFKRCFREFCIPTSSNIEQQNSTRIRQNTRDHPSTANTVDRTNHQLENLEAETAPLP

As for `CN1C(=O)[C@H](NC(=O)Nc2cccc(OCCNC(=O)COCC(=O)N[C@H]3CC[C@@]4(O)[C@H]5Cc6cc(O)cc7c6[C@@]4(CCN5C)[C@H]3O7)c2)N=C(c2ccccc2)c2ccccc21`, the Bmax in [1] came out at 14 pmol; at Mu-type opioid receptor [2], 12.4 pmol; in test [8], 9.3 pmol. The Ki in test [3] was determined as 0.223 µM; in test [4], 0.21 µM; on Mu-type opioid receptor [6] (read-out: Ki), 0.0241 µM. The ED50 with Mus musculus [5] is recorded as 57.31 pmol; in the test with Mus musculus [7], 3036 pmol.
Turning to `Cc1cccc(NC(=O)N[C@@H]2N=C(c3ccccc3)c3ccccc3N(C)C2=O)c1`, the Bmax in test [1] was 14.4 pmol; in test [8] it was 9.1 pmol.
One may read the EC50 as the concentration that produces a half-maximal response. At Mu-type opioid receptor [2], `CNC(=O)COCC(=O)NCCCCNC(=O)COCC(=O)N[C@H]1CC[C@@]2(O)[C@H]3Cc4cc(O)cc5c4[C@@]2(CCN3C)[C@H]1O5` showed a Bmax of 9.3 pmol. Further, the ED50 is 40.74 pmol in the test on Mus musculus [5] and 51.93 pmol in the test with Mus musculus [7]. The EC50 in [9] was 0.572 µM. This compound also gave a Ki on Mu-type opioid receptor [6] (cho) of 29.8.
For the compound `CN1C(=O)[C@H](NC(=O)Nc2cccc(OCCNC(=O)COCC(=O)NCCCCCCNC(=O)COCC(=O)N[C@H]3CC[C@@]4(O)[C@H]5Cc6cc(O)cc7c6[C@@]4(CCN5C)[C@H]3O7)c2)N=C(c2ccccc2)c2ccccc21`, the Bmax is 18.5 pmol in test [1], 7.4 pmol at Mu-type opioid receptor [2] and 10.9 pmol in test [8]. The Ki was 0.26 µM in [3], 0.077 µM in [4] and 0.0294 µM on Mu-type opioid receptor [6] (read-out: Ki). Moreover, the ED50 with Mus musculus [5] came to 64.33 pmol; with Mus musculus [7] it was 2020 pmol.
As for `CNC(=O)COCC(=O)NCCCCCCNC(=O)COCC(=O)NCCOc1cccc(NC(=O)N[C@@H]2N=C(c3ccccc3)c3ccccc3N(C)C2=O)c1`, the values for the Bmax in [1] and in test [8] were 16 pmol and 9.5 pmol, respectively. For the same compound, the EC50 in [9] is < 10 µM.
With `CN1C(=O)[C@H](NC(=O)Nc2cccc(OCCNC(=O)COCC(=O)NNC(=O)COCC(=O)N[C@H]3CC[C@@]4(O)[C@H]5Cc6cc(O)cc7c6[C@@]4(CCN5C)[C@H]3O7)c2)N=C(c2ccccc2)c2ccccc21`, the Bmax came to 16 pmol in test [1], 9.8 pmol at Mu-type opioid receptor [2] and 9.5 pmol in [8]. The Ki came to 0.356 µM in [3], 0.057 µM in test [4] and 0.0083 µM at Mu-type opioid receptor [6] (read-out: Ki). The ED50 in the test with Mus musculus [5] is on record as 84.45 pmol; with Mus musculus [7] it was 47.41 pmol.
As to `CN1C(=O)[C@H](NC(=O)Nc2cccc(OCCNC(=O)COCC(=O)NCCNC(=O)COCC(=O)N[C@H]3CC[C@@]4(O)[C@H]5Cc6cc(O)cc7c6[C@@]4(CCN5C)[C@H]3O7)c2)N=C(c2ccccc2)c2ccccc21`, the Bmax in test [1] is 10.3 pmol; on Mu-type opioid receptor [2], 7.7 pmol; in [8], 12.4 pmol. Moreover, the Ki in test [3] was found to be 0.071 µM; in test [4] it was 0.033 µM; at Mu-type opioid receptor [6] (read-out: Ki) it was 0.0057 µM. Also, the ED50 worked out at 71.29 pmol in the test with Mus musculus [5] and 390 pmol in the test on Mus musculus [7]. For the same compound, in [9], the EC50 was 0.119 µM.
In turn, `C[C@@H](NC(=O)[C@@H](N)Cc1ccc(O)cc1)C(=O)NCC(=O)N(C)[C@@H](Cc1ccccc1)C(=O)NCCO` [DAMGO] yielded a Bmax on Mu-type opioid receptor [2] of 9.2 pmol. For the same compound, in test [9], the EC50 worked out at 0.00266 µM.
